Results from different studies.
Values after ≈ are worked out from the molar mass of the structure shown.

| SMILES | organism | assay | system | setting | quantity | result |
| --- | --- | --- | --- | --- | --- | --- |
| CS(=O)(=O)NCc1cccc(-n2c(/C=C/c3ccc(C#N)cc3)nc3ccccc3c2=O)c1 | Enterococcus faecium | microbial growth, broth dilution | NCTC7171 | – | MIC | > 128 mg/L |
| C[C@@H](Oc1cc(-n2cnc3ccc(OCC4CCN(C)CC4)cc32)sc1C(N)=O)c1ccccc1C(F)(F)F | Trypanosoma brucei | parasite growth | – | – | EC50 | 0.0158 µM |
| C[C@@H]1[C@H](O)[C@@H](C)/C=C/C=C/C=C/C=C/C=C/C=C/C=C/[C@H](O[C@@H]2O[C@H](C)[C@@H](O)[C@H](N)[C@@H]2O)C[C@@H]2O[C@](O)(C[C@@H](O)C[C@@H](O)[C@H](O)CC[C@@H](O)C[C@@H](O)CC(=O)O[C@H]1C)C[C@H](O)[C@H]2C(=O)O | Candida albicans | microbial growth | ATCC90028 | – | IC50 | 0.32 mg/L |
| CS(=O)(=O)CCNCc1nc(-c2ccc3ncnc(Nc4ccc(OCc5cccc(C(F)(F)F)c5)cc4)c3c2)cs1 | Trypanosoma brucei | parasite growth | – | – | EC50 | 3.16 µM |
| C[N+](C)(C)CCc1ccc(Oc2ccc(-c3noc(-c4ccc(O)cc4)n3)cc2)cc1.[I-] | Enterococcus faecium | microbial growth, broth dilution | – | 24 h | MIC | 8 mg/L |
| CC1=C(C(=O)Nc2ccc3[nH]ncc3c2)C(c2ccc(Cl)c(Cl)c2)CC(=O)N1 (stereo not shown) | Trypanosoma brucei | parasite growth | – | – | EC50 | 25.1 µM |
| C[C@@H]1[C@H](O)[C@@H](C)/C=C/C=C/C=C/C=C/C=C/C=C/C=C/[C@H](O[C@@H]2O[C@H](C)[C@@H](O)[C@H](N)[C@@H]2O)C[C@@H]2O[C@](O)(C[C@@H](O)C[C@@H](O)[C@H](O)CC[C@@H](O)C[C@@H](O)CC(=O)O[C@H]1C)C[C@H](O)[C@H]2C(=O)O | Candida albicans | microbial killing | ATCC90028 | – | MFC | 1.25 mg/L (≈ 1.35 µM) |
| [O-][S+]1CCN(Cc2ccc(-c3ccc4ncnc(Nc5ccc(OCc6cccc(F)c6)c(Cl)c5)c4c3)o2)CC1 | Trypanosoma brucei | parasite growth | – | – | EC50 | 2 µM |
| N#CCNC(=O)c1ccc(-c2ccnc(Nc3ccc(N4CCOCC4)cc3)n2)cc1 | Plasmodium berghei | parasite growth, luciferase | human | liver stage | IC50 | 0.55 µM |
| COC(=O)Nc1cccc(-n2c(/C=C/c3ccc(C#N)cc3)nc3ccccc3c2=O)c1 | Enterococcus faecium | microbial growth, broth dilution | NCTC7171 | – | MIC | > 128 mg/L |
| O=C(O)c1ccc(-c2c[nH]c3ncc(-c4ccccc4)cc23)cc1C1CCCC1 | Plasmodium berghei | parasite growth, luciferase | human | liver stage | IC50 | 1.2 µM |
| Oc1ccc(-c2nc(-c3ccc(Oc4ccccc4)cc3)no2)cc1 | Enterococcus faecium | microbial growth, broth dilution | – | 24 h | MIC | 2 mg/L (≈ 6.05 µM) |
| O=C(O)c1cn(C2CC2)c2cc(N3CCNCC3)c(F)cc2c1=O | Mycobacterium intracellulare | microbial growth | ATCC23068 | – | IC50 | 0.69 µM |
| C=CCCCCCCCCCCCC(O)CC(O)CO (stereo not shown) | Mycobacterium intracellulare | microbial growth, resazurin | ATCC23068 | – | IC50 | > 200 mg/L |
| N#Cc1ccc(/C=C/c2nc3ccncc3c(=O)n2-c2cccc(C(=O)O)c2)cc1 | Enterococcus faecium | microbial growth, broth dilution | NCTC7171 | – | MIC | > 128 mg/L |
| NS(=O)(=O)c1ccc(N/N=C2\C(=O)Nc3ccc(Cl)cc32)cc1 | Trypanosoma brucei | parasite growth | – | – | EC50 | 1.58 µM |
| CCCCCCCCCC(=O)N[C@@H](Cc1c[nH]c2ccccc12)C(=O)N[C@H](CC(N)=O)C(=O)N[C@@H](CC(=O)O)C(=O)N[C@@H]1C(=O)NCC(=O)N[C@@H](CCCN)C(=O)N[C@@H](CC(=O)O)C(=O)N[C@H](C)C(=O)N[C@@H](CC(=O)O)C(=O)NCC(=O)N[C@H](CO)C(=O)N[C@@H]([C@H](C)CC(=O)O)C(=O)N[C@@H](CC(=O)c2ccccc2N)C(=O)O[C@@H]1C | Enterococcus faecium | microbial growth, broth dilution | – | 24 h | MIC | 2 mg/L (≈ 1.23 µM) |
| O=C(NCCO)c1cccc(-n2c(/C=C/c3ccc(F)cc3)nc3ccccc3c2=O)c1 | Enterococcus faecium | microbial growth, broth dilution | NCTC7171 | – | MIC | > 128 mg/L |
| C[C@@H]1[C@H](O)[C@@H](C)/C=C/C=C/C=C/C=C/C=C/C=C/C=C/[C@H](O[C@@H]2O[C@H](C)[C@@H](O)[C@H](N)[C@@H]2O)C[C@@H]2O[C@](O)(C[C@@H](O)C[C@@H](O)[C@H](O)CC[C@@H](O)C[C@@H](O)CC(=O)O[C@H]1C)C[C@H](O)[C@H]2C(=O)O | Candida albicans | microbial growth, broth dilution | ATCC90028 | – | IC50 | 0.26 mg/L |
